This passage reports ED50 results from ChEMBL document CHEMBL1122270, “N-(4-substituted-thiazolyl)oxamic acid derivatives, a new series of potent, orally active antiallergy agents” (1983).

The test system of one assay is Rattus norvegicus. Nature of the assay: antiallergic activity by rat passive cutaneous anaphylaxis (PCA) assay when administered iv. Type of assay: functional.
Conditions: not given
In a few lines: (§1)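 Male rats sensitized by id injection of diluted rat anti-ovalbumin reaginic serum (0.1 mL each side of shaved back). 24 h later, compound in saline was mixed with 5 mg ovalbumin in 0.5 mL 2% Evans Blue and given iv at 1 mL/kg. Blued-spot diameters were read 30 min later. Six rats per group; ED50 is 50% area reduction versus control, with 95% confidence limits.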
For `CCOC(=O)C(=O)Nc1nc(-c2ccc(N(C)C)cc2)cs1`, the ED50 – broadly, the dose that gives a 50% effect, or the effect in half of the subjects – was around 0.3 mg/kg.
With `NCCO.O=C(O)C(=O)Nc1nc(-c2cccc(O)c2)cs1`, the ED50 is around 0.1 mg/kg.
Compound `COc1cc(OC)cc(-c2csc(NC(=O)C(=O)O)n2)c1` displayed an ED50 of around 0.1 mg/kg.
Same read-out and setting: the value for `NCCO.O=C(O)C(=O)Nc1nc(-c2ccc(O)c(O)c2)cs1` was 0.08 mg/kg; that for `O=C(O)C(=O)Nc1nc(-c2ccc(O)cc2)cs1` was around 0.1 mg/kg; that for `CCCC(=O)Nc1ccc(-c2csc(NC(=O)C(=O)OCC)n2)cc1` was below 0.3 mg/kg.
The same measure, in the same setting: the result for `COc1ccccc1-c1csc(NC(=O)C(=O)O)n1` reads above 1 mg/kg; that for `COc1ccc(OC)c(-c2csc(NC(=O)C(=O)O)n2)c1.NCCO`, around 0.3 mg/kg.
`CCOC(=O)C(=O)Nc1nc(-c2ccccc2OC)cs1` returned an ED50 of around 1 mg/kg.
`Cc1cc(O)ccc1-c1csc(NC(=O)C(=O)O)n1.NCCO` came in with an ED50 of 1 mg/kg.

The next assay deals with Rattus norvegicus. Nature of the assay: Antiallergic activity by rat passive cutaneous anaphylaxis (PCA) assay when administered iv;value ranges between (0.07-0.4.). It is filed as functional.
Conditions: not given
In a few lines:
as §1
In turn, `CC(=O)Nc1ccc(-c2csc(NC(=O)C(=O)O)n2)cc1` returned an ED50 of 0.16 mg/kg.

The test system of the next assay is Rattus norvegicus. In words: Antiallergic activity by rat passive cutaneous anaphylaxis (PCA) assay when administered iv;value ranges between (0.07-1.70). Type of assay: functional.
Conditions: not given
In a few lines: as §1
`CN(C)c1cccc(-c2csc(NC(=O)C(=O)O)n2)c1.NCCO`: the 50% effect level (ED50) was put at a dose of 0.35 mg/kg.

A further assay has as its system Rattus norvegicus. Nature of the assay: Antiallergic activity by rat passive cutaneous anaphylaxis (PCA) assay when administered iv;value ranges between (0.2-1.1). It is filed as functional.
Conditions: not given
The procedure, abridged:
as §1
`COc1ccc(-c2csc(NC(=O)C(=O)O)n2)c(OC)c1` came in with an ED50 of 0.39 mg/kg.

The next assay concerns Rattus norvegicus. In words: Antiallergic activity by rat passive cutaneous anaphylaxis (PCA) assay when administered iv;value ranges between (0.56-2.74). It is filed as functional.
Conditions: not given
The procedure, abridged:
as §1
`O=C([O-])c1cc(=O)c2c(OCC(O)COc3cccc4oc(C(=O)[O-])cc(=O)c34)cccc2o1.[Na+].[Na+]` [CROMOLYN SODIUM] came in with an ED50 of 1.24 mg/kg.

In a further assay the test system is Rattus norvegicus. Nature of the assay: Antiallergic activity by rat passive cutaneous anaphylaxis (PCA) assay when administered iv;value ranges between 0.23-2.24.
Conditions: not given
Type of assay: functional. The procedure, abridged: as §1
The compound `CC(=O)c1cc(-c2csc(NC(=O)C(=O)O)n2)ccc1O.NCCO.NCCO` gave an ED50 of 0.71 mg/kg.

The test system of the next assay is Rattus norvegicus. In words: Antiallergic activity by rat passive cutaneous anaphylaxis (PCA) assay when administered per orally;value ranges between (0.15-0.94.). Type of assay: functional. The following applies: po. In a few lines: (§2)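 Rats were passively sensitized intradermally with diluted reaginic anti-ovalbumin serum 24 h before challenge. Compound was suspended in 1% acacia and dosed by oral feeding needle at 1 mL/kg. After 20-30 min, rats were challenged with 0.02 mg ovalbumin in 0.5 mL 2% Evans Blue. Blued areas were measured 30 min after challenge. Six rats per dose; ED50 is 50% area reduction from control, with 95% confidence limits.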
The compound `CC(=O)Nc1ccc(-c2csc(NC(=O)C(=O)O)n2)cc1` had an ED50 of 0.37 mg/kg.

For another assay, the system named is Rattus norvegicus. In words: Antiallergic activity by rat passive cutaneous anaphylaxis (PCA) assay when administered per orally;value ranges between (0.18-1.48). Type of assay: functional. The conditions noted are these: po. The procedure, abridged:
as §2
As for `Cc1sc(NC(=O)C(=O)O)nc1-c1ccc2c(c1)OCCO2`, the 50% effect level (ED50) was put at a dose of 0.5 mg/kg.

A further assay relates to Rattus norvegicus. Nature of the assay: Antiallergic activity by rat passive cutaneous anaphylaxis (PCA) assay when administered per orally;value ranges between (0.4-0.8.). It is filed as functional. The conditions noted are these: po. The procedure, abridged: as §2
Turning to `CCOc1ccc(-c2csc(NC(=O)C(=O)O)n2)cc1.NCCO`, the 50% effect level (ED50) was put at a dose of 0.54 mg/kg.

A further assay deals with Rattus norvegicus. In words: Antiallergic activity by rat passive cutaneous anaphylaxis (PCA) assay when administered per orally;value ranges between (0.91-5.2). The following applies: po. Type of assay: functional. In a few lines: as §2
`CCOC(=O)C(=O)Nc1nc(-c2ccco2)cs1` yielded an ED50 of 2.2 mg/kg.

A further assay concerns Rattus norvegicus. In words: Antiallergic activity by rat passive cutaneous anaphylaxis (PCA) assay when administered per orally;value ranges between (1.0-6.6). Type of assay: functional. The following applies: po. In a few lines: as §2
On to `CCOC(=O)C(=O)Nc1nc(-c2ccc(O)c(C(C)=O)c2)cs1`, for which it took a dose of 2.6 mg/kg to reach the 50% effect level (ED50).

The next assay relates to Rattus norvegicus. In words: Antiallergic activity by rat passive cutaneous anaphylaxis (PCA) assay when administered per orally;value ranges between( 0.4-3.0.). Type of assay: functional. The conditions noted are these: po. In a few lines: as §2
`CN(C)c1cccc(-c2csc(NC(=O)C(=O)O)n2)c1.NCCO` displayed an ED50 of 1.7 mg/kg.

In a further assay the test system is Rattus norvegicus. In words: Antiallergic activity by rat passive cutaneous anaphylaxis (PCA) assay when administered per orally;value ranges between( 0.5-2.9). It is filed as functional. The following applies: po. The procedure, abridged:
as §2
As to `CCOC(=O)C(=O)Nc1nc(-c2ccncc2)cs1`, the ED50 amounted to 1.2 mg/kg.

Another assay concerns Rattus norvegicus. Nature of the assay: Antiallergic activity by rat passive cutaneous anaphylaxis (PCA) assay when administered perorally. Type of assay: functional. The conditions noted are these: po. The procedure, abridged:
as §2
In turn, `NC(=O)C(=O)Nc1nc(-c2ccccc2)cs1` returned an ED50 of around 1 mg/kg.

For another assay, the system named is Rattus norvegicus. In words: Antiallergic activity by rat passive cutaneous anaphylaxis (PCA) assay when administered per orally. The following applies: po. Type of assay: functional. The procedure, abridged:
as §2
Regarding `CCOC(=O)C(=O)Nc1nc(-c2ccc(N(C)C)cc2)cs1`, the ED50 is around 1 mg/kg.
On the same count and under the same terms, the result for `CCOC(=O)C(=O)Nc1nc(-c2cccc(O)c2)cs1` reads above 10 mg/kg.
Same read-out and setting: the result for `NCCO.O=C(O)C(=O)Nc1nc(-c2cccc(O)c2)cs1` reads 3 mg/kg; that for `NCCO.O=C(O)C(=O)Nc1nc(-c2cccnc2)cs1`, above 10 mg/kg; that for `CCOC(=O)C(=O)Nc1nc(-c2ccc3c(c2)OCCO3)cs1`, above 10 mg/kg.
`CCOC(=O)C(=O)Nc1nc(-c2ccccc2C(=O)OC)cs1` returned an ED50 above 10 mg/kg.
`CCOC(=O)C(=O)Nc1nc(-c2ccc(-c3ccccc3)cc2O)cs1` returned an ED50 above 10 mg/kg.
`CCOC(=O)C(=O)Nc1nc(-c2ccc3c(c2)CCCC3)cs1` returned an ED50 above 10 mg/kg.
Still for that read-out and setting: the value for `NC(=O)C(=O)Nc1nc(-c2ccc3c(c2)CCCC3)cs1` was above 10 mg/kg; that for `CCOC(=O)C(=O)Nc1nc(-c2ccc3c(c2)N(C(C)=O)c2ccccc2S3)cs1` was above 10 mg/kg; that for `CCOC(=O)C(=O)Nc1nc(-c2ccc(N3CCOCC3)cc2)cs1` was above 100 mg/kg.
With `CCOC(=O)C(=O)Nc1nc(-c2ccccn2)cs1`, the ED50 was around 10 mg/kg.
`COc1cc(OC)cc(-c2csc(NC(=O)C(=O)O)n2)c1`: the ED50 was around 1 mg/kg.
Compound `CCOC(=O)C(=O)Nc1nc(-c2cccnc2)cs1` showed an ED50 of around 10 mg/kg.
Take `CCOC(=O)C(=O)Nc1nc(-c2ccc3c(c2)OCC(CN2CCCCC2)O3)cs1` (stereo unspecified): the ED50 was above 10 mg/kg.
Same read-out and setting: the result for `Cc1cc(-c2csc(NC(=O)C(=O)O)n2)ccc1O.NCCO` reads around 1 mg/kg.
Same read-out and setting: the value for `CCOC(=O)C(=O)Nc1nc(-c2ccc(OC)c(OC)c2)cs1` was around 3 mg/kg; that for `CCOC(=O)C(=O)Nc1nc(-c2ccc(Oc3ccccc3)cc2)cs1` was above 30 mg/kg; that for `CCOC(=O)C(=O)Nc1nc(-c2cc(OC)ccc2OC)cs1` was above 10 mg/kg.
As for `CCOC(=O)C(=O)Nc1nc(-c2ccc(O)c(O)c2)cs1`, the ED50 amounted to 1.4 mg/kg.
Still for that read-out and setting: the value for `NCCO.O=C(O)C(=O)Nc1nc(-c2ccc(O)c(O)c2)cs1` was 0.1 mg/kg; that for `O=C(O)C(=O)Nc1nc(-c2ccc(O)cc2)cs1` was above 3 mg/kg; that for `CCOC(=O)C(=O)Nc1nc(-c2ccc3oc(C)c(C)c(=O)c3c2)cs1` was above 3 mg/kg.
Same read-out and setting: the value for `CCCCOC(=O)C(=O)Nc1nc(-c2ccc(C(=O)OCC)cc2)cs1` was above 10 mg/kg.
`CCCC(=O)Nc1ccc(-c2csc(NC(=O)C(=O)OCC)n2)cc1` registered an ED50 above 10 mg/kg.
As to `CCOC(=O)C(=O)Nc1nc(-c2c(C)cc(C)cc2O)cs1`, the ED50 is around 10 mg/kg.
The same measure, in the same setting: the value for `CCOC(=O)C(=O)Nc1nc(-c2ccc([N+](=O)[O-])cc2)cs1` was above 100 mg/kg; that for `COc1ccc(OC)c(-c2csc(NC(=O)C(=O)O)n2)c1.NCCO` was around 7 mg/kg; that for `CCOC(=O)C(=O)Nc1nc(-c2ccc3c(c2)Sc2ccccc2S3)cs1` was above 10 mg/kg.
`CCOC(=O)C(=O)Nc1ncc(-c2ccccc2)s1`: the ED50 was around 10 mg/kg.
Still for that read-out and setting: the value for `CCOC(=O)C(=O)Nc1nc(-c2ccccc2OC)cs1` was above 30 mg/kg; that for `O=C(O)C(=O)Nc1nc(-c2ccc(-c3ccccc3)cc2O)cs1` was above 30 mg/kg.
For `CCOC(=O)C(=O)Nc1nc(-c2ccc(OC)cc2OC)cs1`, the ED50 is above 30 mg/kg.
On the same count and under the same terms, the result for `CCOC(=O)C(=O)Nc1ccc(-c2csc(NC(=O)C(=O)OCC)n2)cc1` reads above 30 mg/kg.
On to `CCOC(=O)C(=O)Nc1nc(-c2ccc(C(=O)OCC)cc2)cs1`, for which the ED50 is above 10 mg/kg.
On the same count and under the same terms, the value for `CC(=O)c1cc(-c2csc(NC(=O)C(=O)O)n2)ccc1O.NCCO.NCCO` was around 1 mg/kg; that for `CCOC(=O)C(=O)Nc1nc(-c2ccc(NC(=O)C(F)(F)F)cc2)cs1` was around 1 mg/kg; that for `CCOC(=O)C(=O)Nc1nc(-c2ccc(F)cc2)cs1` was above 10 mg/kg.
For `NC(=O)C(=O)Nc1ccc(-c2csc(NC(=O)C(N)=O)n2)cc1`, the ED50 is around 1 mg/kg.
The compound `CCOC(=O)C(=O)Nc1nc(-c2cc(OC)cc(OC)c2)cs1` had an ED50 of around 10 mg/kg.
Take `CCOC(=O)C(=O)Nc1nc(-c2cccc(OC)c2)cs1`: the median effective dose (ED50) was around 20 mg/kg.
Compound `NC(=O)C(=O)Nc1nc(-c2ccc3c(c2)OCCO3)cs1` showed an ED50 above 30 mg/kg.
Still for that read-out and setting: the result for `NCCO.NCCO.O=C(O)C(=O)Nc1ccc(-c2csc(NC(=O)C(=O)O)n2)cc1` reads above 10 mg/kg.
The same measure, in the same setting: the value for `CCOC(=O)C(=O)Nc1nc(-c2ccc(Sc3ccccc3)cc2)cs1` was above 3 mg/kg; that for `CCOC(=O)c1ccc(-c2csc(NC(=O)C(=O)OC)n2)cc1` was above 10 mg/kg; that for `CCOC(=O)C(=O)Nc1nc(-c2cc(OC)c(O)c(OC)c2)cs1` was around 10 mg/kg.
Same read-out and setting: the result for `CC(=O)Nc1ccc(-c2csc(NC(=O)C(N)=O)n2)cc1` reads above 10 mg/kg.
In turn, `CCOC(=O)C(=O)Nc1nc(C)c(C)s1` returned an ED50 above 10 mg/kg.
The same measure, in the same setting: the result for `NCCO.O=C(O)C(=O)Nc1nc(-c2ccncc2)cs1` reads above 3 mg/kg; that for `CCOC(=O)C(=O)Nc1nc(-c2ccc(O)cc2)cs1`, around 15 mg/kg; that for `Cc1cc(C)c(-c2csc(NC(=O)C(=O)O)n2)c(O)c1.NCCO`, above 10 mg/kg.
Turning to `NCCO.O=C(O)C(=O)Nc1nc(-c2ccc(Oc3ccccc3)cc2)cs1`, the ED50 was above 10 mg/kg.
Still for that read-out and setting: the result for `CCOC(=O)C(=O)Nc1nc(-c2ccc(OC)cc2)cs1` [TIOXAMAST] reads around 10 mg/kg; that for `NCCO.O=C(O)C(=O)Nc1nc(-c2ccc(Sc3ccccc3)cc2)cs1`, above 30 mg/kg.
On the same count and under the same terms, the value for `COc1ccc(-c2csc(NC(=O)C(=O)O)n2)c(OC)c1` was above 10 mg/kg; that for `Cc1cc(O)ccc1-c1csc(NC(=O)C(=O)O)n1.NCCO` was above 10 mg/kg; that for `CC(=O)N1c2ccccc2Sc2ccc(-c3csc(NC(=O)C(=O)O)n3)cc21.NCCO` was around 10 mg/kg.
Still for that read-out and setting: the value for `CCOC(=O)C(=O)Nc1nc(-c2ccc(OC)cc2O)cs1` was around 1 mg/kg.
